Square brackets hold non-standard residues; d marks the D form. Peptide text beside a SMILES is read from it. * marks the point of attachment. X1 = CC(C)C[C@@H](C(=O)*)N1C(=O)N[C@H](Cc2c[nH]c3ccccc23)C1=O
target: T1, Endothelin receptor (Rattus norvegicus, UniProt P26684+P21451); assay: Inhibition constant for the displacement of specific binding of [125I]-ET (Kd=2 nM) bound to rat pituitary membrane; assay type: tissue-based, Pituitary gland
T1 sequence (P26684 whole entry): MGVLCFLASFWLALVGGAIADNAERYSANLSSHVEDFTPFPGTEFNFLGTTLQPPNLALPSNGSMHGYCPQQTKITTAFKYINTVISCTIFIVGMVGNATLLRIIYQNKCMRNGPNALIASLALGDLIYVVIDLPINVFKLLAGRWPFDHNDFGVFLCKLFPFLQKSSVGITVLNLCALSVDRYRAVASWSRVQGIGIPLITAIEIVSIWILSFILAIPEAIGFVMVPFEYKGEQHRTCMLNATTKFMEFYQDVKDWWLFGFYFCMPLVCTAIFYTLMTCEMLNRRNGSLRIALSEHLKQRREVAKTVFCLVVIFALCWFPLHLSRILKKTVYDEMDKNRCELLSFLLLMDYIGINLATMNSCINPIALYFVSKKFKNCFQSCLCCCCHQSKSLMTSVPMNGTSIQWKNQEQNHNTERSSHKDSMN
T1 sequence (P21451 whole entry): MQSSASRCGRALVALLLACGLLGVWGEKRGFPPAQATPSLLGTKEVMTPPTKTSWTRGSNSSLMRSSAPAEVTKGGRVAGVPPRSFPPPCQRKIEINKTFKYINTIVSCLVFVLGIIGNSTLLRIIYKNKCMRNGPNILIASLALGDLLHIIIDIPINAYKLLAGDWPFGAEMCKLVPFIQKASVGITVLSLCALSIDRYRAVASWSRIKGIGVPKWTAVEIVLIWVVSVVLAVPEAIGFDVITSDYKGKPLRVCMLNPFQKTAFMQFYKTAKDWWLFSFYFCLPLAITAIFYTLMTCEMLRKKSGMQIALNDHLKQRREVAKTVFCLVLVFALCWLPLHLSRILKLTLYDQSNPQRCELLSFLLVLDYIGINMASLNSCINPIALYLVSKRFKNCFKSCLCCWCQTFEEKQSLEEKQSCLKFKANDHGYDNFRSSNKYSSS

Ki [µM] | SMILES
55 | CC[C@H](C)[C@H](NC(=O)[C@H](CC(=O)O)NC(=O)[C@H](CC(C)C)NC(=O)[C@H](N)Cc1c[nH]c2ccccc12)C(=O)N[C@H](C(=O)N[C@@H](Cc1c[nH]c2ccccc12)C(=O)O)[C@@H](C)CC
6 | CC[C@H](C)[C@H](NC(=O)[C@H](CC(=O)O)NC(=O)[C@H](CC(C)C)N1C(=O)N[C@H](Cc2c[nH]c3ccccc23)C1=O)C(=O)N[C@H](C(=O)N[C@@H](Cc1c[nH]c2ccccc12)C(=O)O)[C@@H](C)CC (X1-DIIW-OH)

target: T2, Gonadotropin-releasing hormone receptor (Rattus norvegicus, UniProt P30969); assay: Inhibition constant for the displacement of specific binding of [125I][D-Lys6]-GnRH (Kd=177 pM) bound to rat pituitary membranes; assay type: cell membranes, Membrane
T2 sequence (P30969 whole entry): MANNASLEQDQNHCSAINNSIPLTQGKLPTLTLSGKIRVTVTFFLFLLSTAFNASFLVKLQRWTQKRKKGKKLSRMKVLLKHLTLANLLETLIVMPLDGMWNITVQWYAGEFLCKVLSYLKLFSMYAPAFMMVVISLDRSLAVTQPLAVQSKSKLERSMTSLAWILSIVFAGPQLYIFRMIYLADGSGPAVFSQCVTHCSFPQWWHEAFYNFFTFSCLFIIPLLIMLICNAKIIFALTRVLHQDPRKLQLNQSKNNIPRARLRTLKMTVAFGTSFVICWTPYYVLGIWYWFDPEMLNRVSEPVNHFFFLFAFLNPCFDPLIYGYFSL
Method in brief: (§1)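 Membranes from proestrous Wistar-derived rat pituitaries (25 μg protein/tube) incubated 90 min at 4 °C with 23.5 pM 125I-[D-Lys6]GnRH plus increasing unlabeled peptide (up to 10 μM, DMSO ≤1%) in 10 mM Tris-HCl/0.1% BSA. Filtration on GF/C, gamma counting. Nonspecific binding from 1 μM [D-Lys6]GnRH. Ki fitted from displacement curves; two experiments in triplicate, mean ± SEM.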

Ki [µM] | SMILES
0.5 | CC[C@H](C)[C@H](N)C(=O)N[C@H](C(=O)N[C@@H](Cc1c[nH]c2ccccc12)C(=O)N[C@H](Cc1c[nH]cn1)C(=O)N[C@@H](CC(C)C)C(=O)N[C@@H](CC(=O)O)C(=O)O)[C@@H](C)CC
0.7 | CC[C@H](C)[C@H](N)C(=O)N[C@H](C(=O)N[C@@H](Cc1c[nH]c2ccccc12)C(=O)N[C@H](Cc1c[nH]c2ccccc12)C(=O)N[C@@H](CC(C)C)C(=O)N[C@@H](CC(=O)O)C(=O)O)[C@@H](C)CC
4 | CC[C@H](C)[C@H](N)C(=O)N[C@H](C(=O)N[C@@H](Cc1c[nH]c2ccccc12)C(=O)N[C@@H](Cc1c[nH]c2ccccc12)C(=O)N[C@@H](CC(C)C)C(=O)N[C@@H](CC(=O)O)C(=O)O)[C@@H](C)CC
> 10 | CC[C@H](C)[C@H](N)C(=O)N[C@H](C(=O)N[C@@H](Cc1c[nH]c2ccccc12)C(=O)N[C@H](C)C(=O)N[C@@H](CC(C)C)C(=O)N[C@@H](CC(=O)O)C(=O)O)[C@@H](C)CC
8 | CC[C@H](C)[C@H](N)C(=O)N[C@H](C(=O)N[C@@H](Cc1c[nH]c2ccccc12)C(=O)N[C@H](Cc1ccccc1)C(=O)N[C@@H](CC(C)C)C(=O)N[C@@H](CC(=O)O)C(=O)O)[C@@H](C)CC
2 | CC[C@H](C)[C@H](NC(=O)[C@H](CCCNC(=N)N)NC(=O)[C@H](CC(C)C)NC(=O)[C@@H](Cc1c[nH]c2ccccc12)NC(C)=O)C(=O)N[C@H](C(=O)N[C@@H](Cc1c[nH]c2ccccc12)C(=O)O)[C@@H](C)CC
0.32 | CC[C@H](C)[C@@H]1NC(=O)CSC[C@@H](C(=O)O)NC(=O)[C@H](CC(C)C)NC(=O)[C@@H](Cc2c[nH]c3ccccc23)NC(=O)[C@H](Cc2c[nH]c3ccccc23)NC(=O)[C@H]([C@@H](C)CC)NC1=O
0.7 | CC[C@H](C)[C@@H]1NC(=O)[C@H](CC(=O)O)NC(=O)[C@H](CC(C)C)NC(=O)[C@@H](Cc2c[nH]c3ccccc23)NC(=O)[C@H](Cc2c[nH]c3ccccc23)NC(=O)[C@H]([C@@H](C)CC)NC1=O
8 | CC[C@H](C)[C@H](NC(=O)[C@H](CC(=O)O)NC(=O)[C@H](CC(C)C)NC(=O)[C@H](N)Cc1c[nH]c2ccccc12)C(=O)N[C@H](C(=O)N[C@@H](Cc1c[nH]c2ccccc12)C(=O)O)[C@@H](C)CC
1.9 | CC[C@H](C)[C@H](NC(=O)[C@H](CC(=O)O)NC(=O)[C@H](CC(C)C)NC(=O)[C@@H](Cc1c[nH]c2ccccc12)NC(C)=O)C(=O)N[C@H](C(=O)N[C@@H](Cc1c[nH]c2ccccc12)C(=O)O)[C@@H](C)CC (Ac-[dW]LDIIW-OH)
0.23 | CC[C@H](C)[C@H](NC(=O)[C@H](CC(=O)O)NC(=O)[C@H](CC(C)C)N1C(=O)N[C@H](Cc2c[nH]c3ccccc23)C1=O)C(=O)N[C@H](C(=O)N[C@@H](Cc1c[nH]c2ccccc12)C(=O)O)[C@@H](C)CC (X1-DIIW-OH)

target: T2, Gonadotropin-releasing hormone receptor; assay: Inhibition constant for the displacement of specific binding of [125I][D-Lys6]-GnRH (Kd=177 pM) bound to rat pituitary membranes; No significant binding at 10 uM; assay type: cell membranes, Membrane; method in brief: as §1

Ki | SMILES
Not Active | CC[C@H](C)[C@H](N)C(=O)N[C@H](C(=O)N[C@@H](Cc1ccccc1)C(=O)N[C@H](Cc1c[nH]c2ccccc12)C(=O)N[C@@H](CC(C)C)C(=O)N[C@@H](CC(=O)O)C(=O)O)[C@@H](C)CC
Not Active | CC[C@H](C)[C@H](N)C(=O)N[C@H](C(=O)N[C@@H](Cc1c[nH]cn1)C(=O)N[C@H](Cc1c[nH]c2ccccc12)C(=O)N[C@@H](CC(C)C)C(=O)N[C@@H](CC(=O)O)C(=O)O)[C@@H](C)CC

Source: ChEMBL document CHEMBL1133454, “Structure-activity studies of reduced-size gonadotropin-releasing hormone agonists derived from the sequence of an endothelin antagonist” (J Med Chem, 2000)
